What was measured:
[1] = molecular target: hASF1A(1-156) (Homo sapiens, UniProt Q9Y294); assay: Isothermal titration calorimetry; type: binding
[2] = molecular target: 15N hASF1A(1-156) (Homo sapiens, UniProt Q9Y294); assay: NMR 1H-15N SOFAST HMQC titration of 15N-hASF1A; type: binding
Summary of the method: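 Uniformly 15N-labelled hASF1A(1-156) (M9, 15NH4Cl) at 40 μM in 50 mM tris-HCl pH 7.5, 0.1 mM EDTA, DSS, NaN3, protease inhibitors, 10% D2O. Spectra at 293 or 298 K, 600 MHz, with stepwise test compound additions. Δδ = √(ΔHN² + (0.17ΔN)²), normalised to saturation maximum. Kd fitted against total compound concentration for nine residues shifting >0.07 ppm; mean ± SD reported.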

[3] = molecular target: ASF1; conditions: cited from earlier work
[4] = VP-ITC, 20°C, 50 mM tris-HCl pH 7.5, at least duplicate

Sequence of hASF1A(1-156) (Q9Y294 1-156): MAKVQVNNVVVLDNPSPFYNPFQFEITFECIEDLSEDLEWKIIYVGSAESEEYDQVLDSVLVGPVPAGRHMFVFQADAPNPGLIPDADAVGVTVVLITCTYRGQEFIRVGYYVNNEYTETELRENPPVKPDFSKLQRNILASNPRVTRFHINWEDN
Sequence of 15N hASF1A(1-156) (Q9Y294 1-156): as above

Row | Compound | Kd [1] | Affinities times lower than the P1 to P4 peptide series ([1]; ITC) | N (ITC stoichiometry) [1, 4] | ΔH [1, 4] | −TΔS [1, 4] | Kd [2] | Exchange regime upon 15N-ASF1 titration ([2]; NMR titration, chemical shift variation of hASF1A residues) | Affinity for ASF1 [3]
1 | CC[C@H](C)[C@H](NC(=O)[C@H](CCCNC(=N)N)NC(=O)NC[C@H](CCC(N)=O)NC(=O)NC[C@H](CC(C)C)NC(=O)NC[C@H](CCCNC(=N)N)NC(=O)NC[C@H](Cc1ccc2ccccc2c1)NC(=O)[C@H](CCCCN)NC(=O)[C@H](CCC(=O)O)NC(C)=O)C(=O)N[C@@H](C)C(N)=O [C2] | 2700 ± 600 nM | 10 to 80 times | 1.0 ± 0.1 | -2.2 ± 0.1 kcal/mol | -4.8 ± 0.2 kcal/mol | 4 ± 1 µM | fast exchange rate | –
2 | ASTEEKWARLARRIAGAGGVTLDGFG [ip4] | – | – | – | – | – | – | – | low nanomolar range

Source: publication PMC7978421 (Science Advances, 2021)
